The subject of experiment [1] is Escherichia coli. Briefly: Antibacterial activity in vitro against Escherichia coli Vogel. Type of experiment: functional. Conditions: Escherichia coli; read-out: MIC. The method in brief: (§1)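 Standard microtitration broth assay against a panel of 10 Gram-positive and Gram-negative organisms. MIC read in µg/mL and averaged over multiple experiments.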
Experiment [2] concerns Escherichia coli. The experiment can be described thus: Antibacterial activity against Escherichia coli Vogel after oral administration in mouse. The experiment is classed as functional. Conditions: for ED50: Escherichia coli, po, read-out: PD50.
Experiment [3] deals with Escherichia coli. The experiment can be described thus: Antibacterial activity against Escherichia coli Vogel after subcutaneous administration in mouse. Type of experiment: functional. The following applies: Escherichia coli, sc; read-out: PD50.
In the next experiment the test system is Enterobacter cloacae. Briefly: Minimum inhibitory concentration in vitro against Enterobacter cloacae MA 2646. The experiment is classed as functional. The following applies: Enterobacter cloacae; read-out: MIC.
Another experiment concerns Enterococcus faecalis. Briefly: Minimum inhibitory concentration was evaluated in vitro against Enterococcus faecalis MGH-2. Type of experiment: functional. Conditions: Enterococcus faecalis; read-out: MIC. The method in brief: as §1
Another experiment has as its system Klebsiella pneumoniae. Briefly: Minimum inhibitory concentration was evaluated in vitro against Klebsiella pneumoniae MGH2. The experiment is classed as functional. The following applies: Klebsiella pneumoniae; read-out: MIC. The method in brief:
as §1

A further experiment relates to Providencia rettgeri. The experiment can be described thus: Minimum inhibitory concentration was evaluated in vitro against Providencia rettgeri M1771. Type of experiment: functional. The following applies: Providencia rettgeri; read-out: MIC. The procedure, abridged: as §1
In the next experiment the test system is Pseudomonas aeruginosa. Briefly: Minimum inhibitory concentration was evaluated in vitro against Pseudomonas aeruginosa UI-18. The following applies: Pseudomonas aeruginosa; read-out: MIC. The experiment is classed as functional. The procedure, abridged: as §1
In experiment [4] the test system is Staphylococcus aureus. Briefly: Minimum inhibitory concentration was evaluated in vitro against Staphylococcus aureus H 228. The experiment is classed as functional. Conditions: Staphylococcus aureus; read-out: MIC. The procedure, abridged:
as §1

For experiment [5], the system named is Staphylococcus aureus. Briefly: Minimum inhibitory concentration was evaluated in vitro against Staphylococcus aureus UC 76. The experiment is classed as functional. The following applies: Staphylococcus aureus; read-out: MIC. The procedure, abridged: as §1
The subject of a further experiment is Streptococcus pneumoniae. Briefly: Minimum inhibitory concentration was evaluated in vitro against Streptococcus pneumoniae SV-1. Conditions: Streptococcus pneumoniae; read-out: MIC. Type of experiment: functional. The method in brief:
as §1

Experiment [6] deals with Streptococcus pyogenes. The experiment can be described thus: Antibacterial activity measured as mouse protection against Streptococcus pyogenes C 203 after subcutaneous administration. The experiment is classed as functional. Conditions: Streptococcus pyogenes, C 203, sc; read-out: PD50.
A short description of experiment [7]: Clonogenic cytotoxicity against hamster V-79 cells. The experiment is classed as functional, Cricetulus griseus, V79. The method in brief: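 Chinese hamster V-79 cells grown overnight, then drug-treated for 3 h at 37 °C. Medium is replaced with fresh medium and cells are incubated 5 days to allow colony formation. IC50 (µg/mL) is the concentration inhibiting colony formation by 50% relative to control.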

The subject of experiment [8] is Streptococcus pyogenes. Briefly: Compounds were evaluated in vivo for antibacterial activity for mouse protection against Streptococcus pyogenes C 203 after oral administration. Type of experiment: functional. The following applies: Streptococcus pyogenes, C 203, po; read-out: PD50.
Experiment [9] has as its system Streptococcus pyogenes. The experiment can be described thus: Minimum inhibitory concentration was evaluated in vitro against Streptococcus pyogenes C 203. The following applies: Streptococcus pyogenes; read-out: MIC. Type of experiment: functional. The procedure, abridged: as §1
For a further experiment, the species on record is Mus musculus. Briefly: Compounds were evaluated for phototoxicity no-effect dose in mouse. Type of experiment: functional. The method in brief:
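Depilated female CD-1 mice, five per dose plus controls. Animals are dosed orally and then exposed daily to UV-A (320–400 nm) for 3 h, for up to 4 days or until a definite positive response. Redness or erythema relative to controls, read 24 h after irradiation, counts as positive. Reported as the highest dose with no effect (mg/kg).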

Values after ≈ are worked out from the molar mass of the structure shown.

Broadly, the MIC is the least concentration at which growth counts as inhibited.

As to `CCn1cc(C(=O)O)c(=O)c2cc(F)c(N3CCC(C(C)N)C3)c(OC)c21` (racemic), the MIC in the experiment with Escherichia coli [1] was 0.05 µg/mL (≈ 0.132 µM); in the experiment with Enterobacter cloacae it was 0.1 µg/mL (≈ 0.265 µM); with Enterococcus faecalis, 0.006 µg/mL (≈ 0.0159 µM); in the experiment on Klebsiella pneumoniae, 0.1 µg/mL (≈ 0.265 µM); in the experiment with Providencia rettgeri it was 0.1 µg/mL (≈ 0.265 µM); in the experiment with Pseudomonas aeruginosa, 0.8 µg/mL (≈ 2.12 µM). The MIC in the experiment on Staphylococcus aureus [4] turned out to be 0.006 µg/mL (≈ 0.0159 µM); with Staphylococcus aureus [5] it was 0.003 µg/mL (≈ 0.00795 µM); in the experiment with Streptococcus pneumoniae, 0.003 µg/mL (≈ 0.00795 µM); with Streptococcus pyogenes [9] it was 0.003 µg/mL (≈ 0.00795 µM). The ED50 in the experiment on Escherichia coli [2] was found to be 9 mg/kg; with Escherichia coli [3], 3 mg/kg; in the experiment on Streptococcus pyogenes [6], 0.2 mg/kg; with Streptococcus pyogenes [8], 3 mg/kg. Also, in experiment [7], the Cytotoxicity is 19 µg/mL.
`C[C@@H](N)[C@@H]1CCN(c2c(F)c(N)c3c(=O)c(C(=O)O)cn(C4CC4)c3c2F)C1`: the MIC worked out at 0.025 µg/mL (≈ 0.0637 µM) in the experiment with Escherichia coli [1]; 0.025 µg/mL (≈ 0.0637 µM) with Enterobacter cloacae; 0.006 µg/mL (≈ 0.0153 µM) in the experiment with Enterococcus faecalis; 0.025 µg/mL (≈ 0.0637 µM) in the experiment on Klebsiella pneumoniae; 0.05 µg/mL (≈ 0.127 µM) in the experiment with Providencia rettgeri; 0.4 µg/mL (≈ 1.02 µM) in the experiment with Pseudomonas aeruginosa. Also, the MIC with Staphylococcus aureus [4] is 0.003 µg/mL (≈ 0.00765 µM); in the experiment with Staphylococcus aureus [5] it was 0.003 µg/mL (≈ 0.00765 µM); in the experiment with Streptococcus pneumoniae it was 0.006 µg/mL (≈ 0.0153 µM); with Streptococcus pyogenes [9] it was 0.006 µg/mL (≈ 0.0153 µM). Moreover, in the experiment with Escherichia coli [2], the PD50 stood at 4 mg/kg. Besides, the ED50 in the experiment with Escherichia coli [3] was 0.7 mg/kg; with Streptococcus pyogenes [6] it was 0.2 mg/kg; in the experiment with Streptococcus pyogenes [8] it was 2 mg/kg. Besides, the Cytotoxicity in experiment [7] is below 7.8 µg/mL.
Consider `CNC(C)C1CCN(c2cc3c(c(N)c2F)c(=O)c(C(=O)O)cn3C2CC2)C1` (racemic), for which the MIC came to 0.1 µg/mL (≈ 0.257 µM) in the experiment on Escherichia coli [1]; 0.1 µg/mL (≈ 0.257 µM) with Enterobacter cloacae; 0.025 µg/mL (≈ 0.0644 µM) in the experiment with Enterococcus faecalis; 0.2 µg/mL (≈ 0.515 µM) in the experiment on Klebsiella pneumoniae; 0.4 µg/mL (≈ 1.03 µM) in the experiment with Providencia rettgeri; 1.6 µg/mL (≈ 4.12 µM) in the experiment on Pseudomonas aeruginosa. Also, the MIC with Staphylococcus aureus [4] amounted to 0.05 µg/mL (≈ 0.129 µM); with Staphylococcus aureus [5] it was 0.006 µg/mL (≈ 0.0154 µM); in the experiment with Streptococcus pneumoniae, 0.013 µg/mL (≈ 0.0335 µM); in the experiment with Streptococcus pyogenes [9], 0.025 µg/mL (≈ 0.0644 µM). In addition, the Dose in the experiment listed under Mus musculus is above 100 mg/kg. Further, the ED50 in the experiment with Streptococcus pyogenes [6] was 1 mg/kg; with Streptococcus pyogenes [8], 8 mg/kg. Besides, in experiment [7], the Cytotoxicity worked out at 290 µg/mL.
Take `COc1c(N2CC[C@@H]([C@@H](C)N)C2)c(F)cc2c(=O)c(C(=O)O)cn(C3CC3)c12`: the MIC in the experiment on Escherichia coli [1] turned out to be 0.05 µg/mL (≈ 0.128 µM); in the experiment on Enterobacter cloacae, 0.05 µg/mL (≈ 0.128 µM); with Enterococcus faecalis, 0.025 µg/mL (≈ 0.0642 µM); with Klebsiella pneumoniae, 0.1 µg/mL (≈ 0.257 µM); in the experiment with Providencia rettgeri it was 0.2 µg/mL (≈ 0.514 µM); in the experiment with Pseudomonas aeruginosa, 0.8 µg/mL (≈ 2.05 µM). Also, the MIC in the experiment with Staphylococcus aureus [4] stood at 0.025 µg/mL (≈ 0.0642 µM); with Staphylococcus aureus [5] it was 0.003 µg/mL (≈ 0.0077 µM); in the experiment on Streptococcus pneumoniae, 0.013 µg/mL (≈ 0.0334 µM); in the experiment with Streptococcus pyogenes [9], 0.013 µg/mL (≈ 0.0334 µM). For the same molecule, the ED50 in the experiment on Streptococcus pyogenes [6] was 1 mg/kg; in the experiment on Streptococcus pyogenes [8], 6 mg/kg. In [7], this molecule showed a Cytotoxicity of 41 µg/mL.
As to `CNCC1CCN(c2c(F)c(N)c3c(=O)c(C(=O)O)cn(C4CC4)c3c2F)C1` (stereo unspecified), the MIC in the experiment on Escherichia coli [1] was 0.025 µg/mL (≈ 0.0637 µM); in the experiment with Enterobacter cloacae, 0.05 µg/mL (≈ 0.127 µM); with Enterococcus faecalis, 0.025 µg/mL (≈ 0.0637 µM); with Klebsiella pneumoniae, 0.05 µg/mL (≈ 0.127 µM); in the experiment on Providencia rettgeri, 0.2 µg/mL (≈ 0.51 µM); in the experiment on Pseudomonas aeruginosa it was 0.4 µg/mL (≈ 1.02 µM). The MIC with Staphylococcus aureus [4] was found to be 0.013 µg/mL (≈ 0.0331 µM); in the experiment on Staphylococcus aureus [5] it was 0.006 µg/mL (≈ 0.0153 µM); with Streptococcus pneumoniae, 0.003 µg/mL (≈ 0.00765 µM); with Streptococcus pyogenes [9], 0.003 µg/mL (≈ 0.00765 µM). Further, the ED50 with Escherichia coli [2] was found to be 8 mg/kg; in the experiment on Escherichia coli [3], 1 mg/kg. The Dose in the experiment filed under Mus musculus is above 100 mg/kg. The molecule further registered a Cytotoxicity in experiment [7] of 7.8 µg/mL.
Consider `NC1CCN(c2c(F)cc3c(=O)c(C(=O)O)cn(C4CC4)c3c2C(F)(F)F)C1` (stereo unspecified), for which the MIC was found to be 0.1 µg/mL (≈ 0.25 µM) in the experiment on Escherichia coli [1], 0.1 µg/mL (≈ 0.25 µM) with Enterobacter cloacae and 0.2 µg/mL (≈ 0.501 µM) in the experiment on Staphylococcus aureus [4]. For the same molecule, the ED50 in the experiment on Escherichia coli [2] amounted to 3 mg/kg; in the experiment on Escherichia coli [3], 1 mg/kg; in the experiment with Streptococcus pyogenes [6], 22 mg/kg. In the experiment filed under Mus musculus, this molecule showed a Dose above 100 mg/kg. Moreover, the Cytotoxicity in [7] was 250 µg/mL.
Regarding `CN[C@H](C)[C@@H]1CCN(c2c(F)c(N)c3c(=O)c(C(=O)O)cn(C4CC4)c3c2F)C1`, the MIC was 0.05 µg/mL (≈ 0.123 µM) in the experiment with Escherichia coli [1]; 0.05 µg/mL (≈ 0.123 µM) in the experiment with Enterobacter cloacae; 0.013 µg/mL (≈ 0.032 µM) in the experiment on Enterococcus faecalis; 0.1 µg/mL (≈ 0.246 µM) with Klebsiella pneumoniae; 0.2 µg/mL (≈ 0.492 µM) in the experiment on Providencia rettgeri; 0.8 µg/mL (≈ 1.97 µM) with Pseudomonas aeruginosa. Moreover, the MIC in the experiment with Staphylococcus aureus [4] came to 0.006 µg/mL (≈ 0.0148 µM); with Staphylococcus aureus [5] it was 0.003 µg/mL (≈ 0.00738 µM); with Streptococcus pneumoniae it was 0.006 µg/mL (≈ 0.0148 µM); in the experiment on Streptococcus pyogenes [9] it was 0.006 µg/mL (≈ 0.0148 µM). Further, in the experiment listed under Mus musculus, the Dose is below 30 mg/kg. In experiment [7], this molecule came in with a Cytotoxicity of 24 µg/mL.

The record behind these values is ChEMBL document CHEMBL1126988, “Quinolone antibacterials containing the new 7-[3-(1-aminoethyl)-1- pyrrolidinyl] side chain: the effects of the 1-aminoethyl moiety and its stereochemical configurations on potency and in vivo efficacy” (J Med Chem, 1993).
